ChEMBL document CHEMBL2331076, “Pyridone alkaloids from a marine-derived fungus, Stagonosporopsis cucurbitacearum, and their activities against azole-resistant Candida albicans” (2013)
Converted amounts (≈) assume the structure as drawn.

Legend:
Assay type in all cases: functional
Cryptococcus neoformans = experiment: Antifungal activity against Cryptococcus neoformans MPU-B by CLSI M27-A2 microdilution method
In short: (§1)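 Broth microdilution per CLSI M27-A2, run in triplicate. Panel: azole-resistant C. albicans J2-36 (resistant to fluconazole, itraconazole, voriconazole), azole-sensitive C. albicans J1-97, C. glabrata J-92, Cryptococcus neoformans MPU-B. Quality control was run on each testing day with reference strains, including C. albicans ATCC 90028.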

Nakaseomyces glabratus = experiment: Antifungal activity against Candida glabrata J 92 by CLSI M27-A2 microdilution method; in short: as §1
Candida albicans [1] = experiment: Antifungal activity against azole-resistant Candida albicans J2-36 by CLSI M27-A2 microdilution method
Candida albicans [2] = experiment: Antifungal activity against azole-sensitive Candida albicans J1-97 by CLSI M27-A2 microdilution method; in short: as §1

SMILES | MIC (Cryptococcus neoformans) [mg/L] | MIC (Nakaseomyces glabratus) [mg/L] | MIC (Candida albicans [1]) [mg/L] | MIC (Candida albicans [2]) [mg/L]
C[C@@H]1CC[C@H]2[C@H](C(=O)c3c(O)c([C@]4(O)CCC(=O)[C@@H]5O[C@@H]54)cn(O)c3=O)[C@H](C)C=C[C@@H]2C1 [DIDYMELLAMIDE A] | 1.6 (≈ 3.61 µM) | 3.1 (≈ 6.99 µM) | 3.1 (≈ 6.99 µM) | 3.1 (≈ 6.99 µM)
C[C@@H]1CC[C@H]2[C@H](C(=O)c3c(O)c(-c4ccc(O)cc4)c[nH]c3=O)[C@H](C)C=C[C@@H]2C1 [DIDYMELLAMIDE B] | 6.3 (≈ 16 µM) | > 25 | > 25 | > 25
C[C@@H]1CC[C@H]2[C@H](C(=O)c3c(O)c(C4(O)C=CC(=O)CC4)c[nH]c3=O)[C@H](C)C=C[C@@H]2C1 (stereo partly specified) [DIDYMELLAMIDE C] | > 25 | > 25 | > 25 | > 25
C[C@@H]1CC[C@H]2[C@H](C(=O)c3c(O)c(C4(O)CCC(=O)CC4O)c[nH]c3=O)[C@H](C)C=C[C@@H]2C1 (stereo partly specified) [DIDYMELLAMIDE D] | > 25 | > 25 | > 25 | > 25
